The subject of assay [1] is Klebsiella aerogenes. Put plainly: Antibacterial activity against Enterobacter aerogenes ATCC 13048 at 100 ug/ml after 24 hrs. It is filed as functional, organism-based.
Assay [2] deals with P388. Put plainly: Cytotoxicity against mouse P388 cells after 2 days by MTT assay. The assay is classed as functional. The note with it: for pEC50: P388, 48 h, read-out: ED50 (the source's name). A digest of the protocol: (§1)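 The value reported is the ED50 against each tumour cell line. Mithramycin was run as positive control.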
(Formazan colour is commonly taken as a measure of viable cells.)

Assay [3] concerns A549. Kind of assay: Cytotoxicity against human A549 cells after 2 days by MTT assay. The assay is classed as functional. The method, boiled down: as §1
In assay [4] the test system is HT-29. Put plainly: Cytotoxicity against human HT-29 cells after 2 days by MTT assay. The assay is classed as functional. The method, boiled down: as §1
The test system of assay [5] is Salmonella enterica. Put plainly: Antibacterial activity against Salmonella enteritidis ATCC 13076 at 100 ug/ml after 24 hrs. The assay is classed as functional, organism-based. The note with it: Salmonella enterica subsp. enterica serovar Enteritidis.
In assay [6] the test system is Serratia marcescens. Put plainly: Antibacterial activity against Serratia marcescens ATCC 25419 at 100 ug/ml after 24 hrs. It is filed as functional, organism-based.
Assay [7] concerns Shigella sonnei. Put plainly: Antibacterial activity against Shigella sonnei ATCC 11060 at 100 ug/ml after 24 hrs. It is filed as functional, organism-based.
The test system of assay [8] is Yersinia enterocolitica. Put plainly: Antibacterial activity against Yersinia enterocolitica ATCC 23715 at 100 ug/ml after 24 hrs. The assay is classed as functional, organism-based.
Assay [9] concerns RAW264.7. Put plainly: Antiinflammatory activity in mouse RAW264.7 cells assessed as inhibition of LPS-stimulated COX2 expression at 10 uM after 16 hrs by Western blot analysis relative to control. It is filed as functional. A digest of the protocol: (§2)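 LPS-stimulated RAW 264.7 macrophages were treated with each compound at 10 µM. iNOS and COX-2 protein levels were measured by immunoblot, with β-actin also probed. Band intensity was expressed relative to the LPS-alone group, set at 100%. Data are mean ± SEM (n = 5), and significance versus LPS alone was set at P < 0.05. CAPE at 10 µM served as positive control.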
Background: Immunoblotting shows a protein as a band on a membrane.

Assay [10] relates to RAW264.7. Kind of assay: Antiinflammatory activity in mouse RAW264.7 cells assessed as inhibition of LPS-stimulated iNOS expression at 10 uM after 16 hrs by Western blot analysis relative to control. It is filed as functional. The method, boiled down:
as §2

For assay [11], the system named is Human betaherpesvirus 5. Put plainly: Antiviral activity against HCMV assessed as protection from virus-induced cytopathogenicity after 7 days by coulter counter. The assay is classed as functional, organism-based. The conditions noted are these: Human betaherpesvirus 5, 168 h. (Protection from cytopathic effect is a common read-out in antiviral testing.)

As a reminder, the pIC50 is −log10 of the IC50, conventionally taken in molar units.

pEC50, pIC50: −log10 of the molar value. The source made the active and inactive calls. The calls are words filed in the database; no cut-off is given here.

Consider `C/C(=C\CC[C@]1(C)C=Cc2cc(O)c(C)cc2O1)Cc1cc(C)co1` [CAPILLOBENZOPYRANOL], for which the outcome in assay [1], in [3], in assay [4], in assay [5], in assay [6] and in assay [7] was inactive. In addition, the result in assay [8] was inactive. Moreover, the pEC50 in assay [2] was 4.90. Also, in assay [9], the inhibition result was “inactive”.

As for `C=C/C(C)=C/CCC(C)Cc1cc(C(=O)O)co1` (stereo unspecified), the result in assay [1], in [2], in [3], in assay [4], in assay [5] and in assay [6] was inactive. Besides, the result in assay [7] and in assay [8] was inactive. The inhibition entry in [9] and in [10] was “inactive” each time.

As for `CC1=CC(=O)C(C/C=C(\C)CC/C=C(\C)Cc2cc(C)co2)=CC1=O`, the result in assay [1], in assay [2], in assay [3], in assay [4], in assay [5] and in [6] was inactive. Besides, the result in [7] and in assay [8] was inactive. Moreover, in [11], the pIC50 was 5.23.

Consider `CO[C@H](C(=O)[C@@H](O)[C@@H](C)O)[C@@H]1Cc2cc3cc(O[C@H]4C[C@@H](O[C@@H]5C[C@@H](O)[C@H](O)[C@@H](C)O5)[C@H](O)[C@@H](C)O4)c(C)c(O)c3c(O)c2C(=O)[C@H]1O[C@H]1C[C@@H](O[C@@H]2C[C@@H](O)[C@@H](O[C@@H]3C[C@](C)(O)[C@H](O)[C@@H](C)O3)[C@@H](C)O2)[C@H](O)[C@@H](C)O1` [PLICAMYCIN], for which the pEC50 in [2] was 7.22; in [3] (A549, 48 h, read-out: ED50 (the source's name)) it was 7.15; in [4] (HT-29, 48 h, read-out: ED50 (the source's name)), 7.15.

With `CC1=CC(=O)C(C/C=C(\C)CC/C=C(\C)CC/C=C(\C)CC[C@H](O)C(C)(C)O)=CC1=O` [CAPILLOQUINONE], the result in [1], in [3], in [4], in assay [5], in assay [6] and in assay [7] was inactive. For the same compound, the outcome in assay [8] was inactive. Moreover, the pEC50 in [2] was 5.01. The inhibition result in assay [9] was “inactive”.

For `C=C1CC[C@H](C)/C(C)=C\[C@H]2[C@H]1CC[C@]2(C)O`, the outcome in assay [1], in [2], in [3], in assay [4], in [5] and in assay [6] was inactive. The result in assay [7] and in assay [8] was inactive. Also, the inhibition result in assay [9] and in assay [10] was “inactive” in each case.

As for `CO[C@](C)(CC/C=C(\C)Cc1cc(C)co1)[C@@H]1Cc2cc(O)c(C)cc2O1` [CAPILLOBENZOFURANOL], the result in assay [1], in assay [2], in assay [3], in assay [4], in assay [5] and in assay [6] was inactive. Also, the outcome in assay [7] and in assay [8] was inactive. Also, the pIC50 in assay [11] is 4.87. For the same compound, the inhibition entry in [9] and in [10] was “inactive” throughout.

With `C=CC(=C)C(CCC(C)Cc1cc(C(=O)OC)co1)OC(C)=O` (stereo unspecified), the outcome in assay [1], in assay [2], in assay [3], in assay [4], in assay [5] and in [6] was inactive. The result in assay [7] and in [8] was inactive. Further, the inhibition entry in assay [9] and in [10] was “inactive” in each case.

On to `C/C(=C\Cc1cc(O)c(C)cc1O)CC/C=C(\C)Cc1cc(C)co1`, for which the outcome in assay [1], in [2], in [3], in [4], in assay [5] and in [6] was inactive. The result in [7] and in [8] was inactive. In addition, the pIC50 in [11] was 4.82. For the same compound, the inhibition result in [9] is “inactive”.

With `CC1(C)CC(O)C[C@@]2(C)OC(=O)C=C12` (stereo partly specified), the outcome in [1], in assay [2], in assay [3], in assay [4], in assay [5] and in assay [6] was inactive. In addition, the outcome in assay [7] and in assay [8] was inactive. In addition, the inhibition entry in [9] and in assay [10] was “inactive” each time.

The record behind these values is ChEMBL document CHEMBL1157060, “Antiviral and anti-inflammatory metabolites from the soft coral Sinularia capillosa” (J Nat Prod, 2010).
